Results on 24 compounds are retold here after ChEMBL document CHEMBL2046441, “Synthesis and SAR of 4-aminocyclopentapyrrolidines as N-type Ca²⁺ channel blockers with analgesic activity” (Bioorg Med Chem, 2012).

The nature of assay [1]: Inhibition of Voltage-dependent N-type calcium channel in human IMR32 cells by FLIPR based Ca(2+) flux assay. The assay is classed as cell-based, IMR-32. In outline: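 IMR32 cells were plated at 120,000/well and grown 48 h at 37 °C, 5% CO₂. Cells were loaded with Calcium 4 dye in HBSS/1 mM HEPES pH 7.4 for 1.5 h at room temperature, with antagonists present for 1 h of loading.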

Assay [2] can be described thus: Inhibition of L-type calcium channel in mouse ND7/23 cells by FLIPR based Ca(2+) flux assay. The assay is classed as cell-based. A digest of the protocol:
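ND7/23 cells were grown in DMEM with 10% heat-inactivated FBS and seeded at 5.0 × 10⁴ cells/well. After 24 h at 37 °C, 5% CO₂, cells were loaded with calcium dye in HBSS/20 mM HEPES pH 7.4 for 1.5 h at room temperature. Compounds were added for 3 min, then channels were activated with HBSS containing 50 mM KCl/2.5 mM CaCl₂.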

The test system of assay [3] is Rattus norvegicus. As to the kind of experiment: Analgesic activity in ip dosed Sprague-Dawley rat osteoarthritis pain model assessed as increase in maximum compressive grip force dosed 30 mins before grip force assessment. It counts as functional, organism-based. In outline:
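Male Sprague-Dawley rats (200–350 g) were tested at least 21 days after MIA injection. Dosing was 3, 10 or 30 mg/kg ip in 10% DMSO/PEG 400, 30 min before testing; n = 12 per group. Hindlimb grip force was measured twice ~2 min apart to get CFmax, normalised to body weight. Vehicle group set as 0%, age-matched naive group as 100%.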

For assay [4], the target named is Voltage-dependent N-type calcium channel subunit alpha-1B (Rattus norvegicus) (UniProt Q02294). The conditions noted are these: HEK293, 0.3 uM.
For assay [5] the target is unchanged. The conditions noted are these: HEK293, 0.3 uM. The source holds these as a separate data set.
In assay [6] the test system is Rattus norvegicus. As to the kind of experiment: Analgesic activity in ip dosed Sprague-Dawley rat acute inflammatory pain model assessed as reduction in carrageenan-induced thermal hypersensitivity of paw withdrawal latency dosed 30 mins before thermal hypersensitivity assessment. It counts as functional, organism-based. A digest of the protocol: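 Male rats 200–350 g; 10% DMSO/PEG400 vehicle; doses 3, 10, 30 mg/kg ip, n = 6. Carrageenan is injected into the plantar surface of the right hind paw. After 2 h, a Hargreaves radiant heat stimulus is applied on 30 °C glass, with cut-off 20.48 s. Both paws are tested in 3 trials about 5 min apart. Latency is taken as the mean of the two shortest readings.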

Where [7] appears, read: Homo sapiens, IMR-32, read-out: IC50.
Setting [8] is: Homo sapiens, IMR-32, read-out: pIC50 (converted).

Molecules are shown by their SMILES. Where only a bound is given, the exact number is not on record here.

Chain of Voltage-dependent N-type calcium channel subunit alpha-1B (Rattus norvegicus) (Q02294 whole entry, looked up): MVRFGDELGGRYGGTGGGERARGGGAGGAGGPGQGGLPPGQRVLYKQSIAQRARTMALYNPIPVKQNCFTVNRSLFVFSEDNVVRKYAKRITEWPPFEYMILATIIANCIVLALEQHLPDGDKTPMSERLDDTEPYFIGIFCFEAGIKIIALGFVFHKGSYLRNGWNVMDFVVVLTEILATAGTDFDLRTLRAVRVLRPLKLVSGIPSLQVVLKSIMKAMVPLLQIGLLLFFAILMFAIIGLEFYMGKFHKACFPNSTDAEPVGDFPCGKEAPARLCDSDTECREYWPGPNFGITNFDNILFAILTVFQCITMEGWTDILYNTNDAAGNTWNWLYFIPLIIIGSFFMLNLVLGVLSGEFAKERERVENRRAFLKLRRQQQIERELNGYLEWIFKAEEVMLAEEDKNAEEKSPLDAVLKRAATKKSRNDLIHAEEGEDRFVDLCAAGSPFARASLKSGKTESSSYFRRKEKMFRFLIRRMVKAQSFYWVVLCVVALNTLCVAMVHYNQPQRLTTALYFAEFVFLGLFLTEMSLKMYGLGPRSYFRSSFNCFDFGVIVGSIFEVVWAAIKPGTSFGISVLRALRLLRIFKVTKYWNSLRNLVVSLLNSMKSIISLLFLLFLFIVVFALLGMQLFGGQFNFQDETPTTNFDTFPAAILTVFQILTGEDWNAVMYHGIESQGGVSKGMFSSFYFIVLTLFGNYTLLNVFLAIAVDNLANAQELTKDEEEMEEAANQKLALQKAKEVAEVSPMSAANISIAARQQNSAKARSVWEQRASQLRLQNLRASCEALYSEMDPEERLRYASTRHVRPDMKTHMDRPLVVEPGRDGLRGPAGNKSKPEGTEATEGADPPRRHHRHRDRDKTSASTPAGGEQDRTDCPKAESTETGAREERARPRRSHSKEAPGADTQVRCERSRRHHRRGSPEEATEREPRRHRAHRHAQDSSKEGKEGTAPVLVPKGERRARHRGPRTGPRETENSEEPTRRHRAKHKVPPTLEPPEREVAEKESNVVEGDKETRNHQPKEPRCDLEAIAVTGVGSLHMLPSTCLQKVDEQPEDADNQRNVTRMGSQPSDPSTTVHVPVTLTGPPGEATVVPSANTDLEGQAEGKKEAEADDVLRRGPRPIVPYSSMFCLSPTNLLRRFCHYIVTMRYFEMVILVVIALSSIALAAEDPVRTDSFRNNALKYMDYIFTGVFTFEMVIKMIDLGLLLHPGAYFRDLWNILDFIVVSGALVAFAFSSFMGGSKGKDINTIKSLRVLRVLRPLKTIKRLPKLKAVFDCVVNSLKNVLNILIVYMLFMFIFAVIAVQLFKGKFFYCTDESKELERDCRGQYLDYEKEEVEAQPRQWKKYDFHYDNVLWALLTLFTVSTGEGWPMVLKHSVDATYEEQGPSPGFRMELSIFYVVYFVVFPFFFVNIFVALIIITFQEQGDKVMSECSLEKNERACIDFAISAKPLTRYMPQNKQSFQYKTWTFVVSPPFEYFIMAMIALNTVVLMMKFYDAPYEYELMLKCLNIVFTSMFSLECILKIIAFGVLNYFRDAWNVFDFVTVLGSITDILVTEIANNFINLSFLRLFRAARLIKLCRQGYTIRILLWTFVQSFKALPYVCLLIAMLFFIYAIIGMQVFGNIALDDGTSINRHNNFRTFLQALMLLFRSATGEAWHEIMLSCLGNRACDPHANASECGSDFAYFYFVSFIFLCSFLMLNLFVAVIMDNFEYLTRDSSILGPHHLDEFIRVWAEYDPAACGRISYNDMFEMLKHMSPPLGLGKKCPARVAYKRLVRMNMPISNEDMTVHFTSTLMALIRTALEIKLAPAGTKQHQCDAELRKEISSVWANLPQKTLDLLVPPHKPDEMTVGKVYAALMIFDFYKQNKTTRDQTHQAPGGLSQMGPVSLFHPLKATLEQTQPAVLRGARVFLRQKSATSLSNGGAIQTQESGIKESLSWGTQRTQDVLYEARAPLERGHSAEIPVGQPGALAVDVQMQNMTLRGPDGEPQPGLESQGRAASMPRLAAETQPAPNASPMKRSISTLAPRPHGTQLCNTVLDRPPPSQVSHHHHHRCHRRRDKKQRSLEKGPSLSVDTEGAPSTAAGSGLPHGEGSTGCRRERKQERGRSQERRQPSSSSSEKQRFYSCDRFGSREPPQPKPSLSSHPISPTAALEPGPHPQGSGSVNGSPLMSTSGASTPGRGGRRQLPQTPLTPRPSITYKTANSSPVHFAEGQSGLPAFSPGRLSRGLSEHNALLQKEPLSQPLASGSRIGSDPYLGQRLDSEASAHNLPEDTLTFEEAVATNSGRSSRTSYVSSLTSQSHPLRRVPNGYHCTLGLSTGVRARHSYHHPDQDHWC

Regarding `O=C(N[C@H]1CC[C@H]2CN(Cc3ccccc3)C[C@H]21)C(C1CCCCC1)C1CCCCC1`, the pIC50 (commonly −log10 of the IC50, conventionally taken in molar units) in assay [1] (imr-32) is recorded as 4.78. For the same compound, the IC50 in assay [1] (imr-32, read-out: IC50) came out at 16500 nM.

Regarding `O=C(N[C@H]1CC[C@H]2CN(Cc3ccccc3F)C[C@H]21)C(C1CCCCC1)C1CCCCC1`, the IC50 in assay [2] (read-out: IC50) is above 30000 nM; in assay [1] (setting [7]) it was 1120 nM; in assay [1] (setting [8]), 1120 nM.

Consider `O=C(N[C@H]1CC[C@H]2CN(Cc3cccc(F)c3)C[C@H]21)C(C1CCCCC1)C1CCCCC1`, for which the IC50 is above 30000 nM in assay [2] (read-out: IC50), 990 nM in assay [1] (setting [7]) and 977 nM in assay [1] (setting [8]).

Regarding `O=C(N[C@H]1CC[C@H]2CN(Cc3ccc(F)cc3)C[C@H]21)C(C1CCCCC1)C1CCCCC1`, the IC50 is 22900 nM in assay [2] (read-out: IC50), 22900 nM in assay [2] (read-out: pIC50 (converted)), 740 nM in assay [1] (setting [7]) and 741 nM in assay [1] (setting [8]).

For the compound `O=C(N[C@H]1CC[C@H]2CN(Cc3ccccc3C(F)(F)F)C[C@H]21)C(C1CCCCC1)C1CCCCC1`, the IC50 in assay [2] (read-out: IC50) is above 30000 nM; in assay [1] (setting [7]), 2430 nM; in assay [1] (setting [8]), 2450 nM.

For the compound `O=C(N[C@H]1CC[C@H]2CN(Cc3cccc(OC(F)(F)F)c3)C[C@H]21)C(C1CCCCC1)C1CCCCC1`, the IC50 in assay [2] (read-out: IC50) is above 30000 nM; in assay [1] (setting [7]), 510 nM; in assay [1] (setting [8]) it was 417 nM.

`Cc1cccc(CN2C[C@@H]3CC[C@H](NC(=O)C(C4CCCCC4)C4CCCCC4)[C@@H]3C2)c1`: the IC50 in assay [2] (read-out: IC50) is 22300 nM; in assay [2] (read-out: pIC50 (converted)), 22400 nM; in assay [1] (setting [7]) it was 860 nM; in assay [1] (setting [8]), 851 nM.

Take `O=C(N[C@@H]1CC[C@@H]2CN(Cc3cccc(C(F)(F)F)c3)C[C@@H]21)C(C1CCCCC1)C1CCCCC1`: the IC50 in assay [2] (read-out: IC50) is above 30000 nM; in assay [1] (setting [7]) it was 1400 nM.

For the compound `O=C(N[C@H]1CC[C@H]2CN(Cc3cccc(C(F)(F)F)c3)C[C@H]21)C(C1CCCCC1)C1CCCCC1`, the Activity entry in the assay on Rattus norvegicus [3] and in the assay on Rattus norvegicus [6] was “Dose-dependent effect” in each case. For the same compound, the inhibition (in general, the change of the read-out against control, counted positive when it falls) in assay [4] amounted to 77%; in assay [5], 49%.

As for `O=C(N[C@@H]1CC[C@@H]2CN(Cc3ccccc3)C[C@@H]21)C(c1ccccc1)C1CCCCC1` (mixture of isomers), the IC50 in assay [2] (read-out: IC50) was above 30000 nM; in assay [1] (setting [7]) it was 1060 nM; in assay [1] (setting [8]) it was 1070 nM.

With `CC(C)C(C(=O)N[C@@H]1CC[C@@H]2CN(Cc3ccccc3)C[C@@H]21)c1ccccc1` (mixture of isomers), the IC50 in assay [2] (read-out: IC50) was 7210 nM; in assay [2] (read-out: pIC50 (converted)), 7240 nM; in assay [1] (setting [7]), 1460 nM; in assay [1] (setting [8]) it was 1480 nM.

Turning to `CC(C)C(C(=O)N[C@H]1CC[C@H]2CN(Cc3cccc(C(F)(F)F)c3)C[C@H]21)c1ccccc1` (mixture of isomers), the IC50 is 5000 nM in assay [2] (read-out: IC50), 5010 nM in assay [2] (read-out: pIC50 (converted)), 360 nM in assay [1] (setting [7]) and 355 nM in assay [1] (setting [8]).

Take `O=C(N[C@H]1CC[C@H]2CN(Cc3ccccc3)C[C@H]21)C1(c2ccccc2)CCCC1` (racemic): the IC50 is 4840 nM in assay [2] (read-out: IC50), 4790 nM in assay [2] (read-out: pIC50 (converted)), 1930 nM in assay [1] (setting [7]) and 1950 nM in assay [1] (setting [8]).

For `CCC(CC)C(=O)N[C@H]1CC[C@H]2CN(Cc3cccc(C(F)(F)F)c3)C[C@H]21` (racemic), the IC50 in assay [2] (read-out: IC50) was 19000 nM; in assay [2] (read-out: pIC50 (converted)), 19100 nM; in assay [1] (setting [7]) it was 2070 nM; in assay [1] (setting [8]) it was 2090 nM.

Regarding `O=C(N[C@H]1CC[C@H]2CN(Cc3cccc(C(F)(F)F)c3)C[C@H]21)C1CCCCC1` (racemic), the IC50 in assay [2] (read-out: IC50) was 16100 nM; in assay [2] (read-out: pIC50 (converted)) it was 16200 nM; in assay [1] (setting [7]), 1260 nM; in assay [1] (setting [8]), 1260 nM.

Turning to `O=C(N[C@H]1CC[C@H]2CN(Cc3cccc(C(F)(F)F)c3)C[C@H]21)C1CCCCCC1` (racemic), the IC50 in assay [2] (read-out: IC50) was 9300 nM; in assay [2] (read-out: pIC50 (converted)), 13800 nM; in assay [1] (setting [7]), 560 nM; in assay [1] (setting [8]), 562 nM.

With `O=C(N[C@H]1CC[C@H]2CN(Cc3cccc(C(F)(F)F)c3)C[C@H]21)C(c1ccccc1)c1ccccc1` (racemic), the IC50 was 6300 nM in assay [2] (read-out: IC50), 6310 nM in assay [2] (read-out: pIC50 (converted)), 670 nM in assay [1] (setting [7]) and 661 nM in assay [1] (setting [8]).

Turning to `O=C(N[C@H]1CC[C@H]2CN(Cc3cccc(C(F)(F)F)c3)C[C@H]21)C(C1CCCCC1)C1CCCCC1` (relative stereo), the IC50 was above 30000 nM in assay [2] (read-out: IC50) and 1070 nM in assay [1] (imr-32, read-out: IC50). Further, the pIC50 in assay [1] (imr-32) came out at 5.97.

With `O=C(N[C@H]1CC[C@H]2CN(Cc3ccccc3)C[C@H]21)C(C1CCCCC1)C1CCCCC1` (relative stereo), the IC50 in assay [2] (read-out: IC50) is above 30000 nM; in assay [1] (imr-32, read-out: IC50), 4670 nM. In addition, the pIC50 in assay [1] (imr-32) is 5.33.

For the compound `O=C(N[C@H]1CC[C@H]2CN(Cc3ccccc3)C[C@H]21)C(c1ccccc1)C1CCCC1` (relative stereo), the IC50 is 5150 nM in assay [2] (read-out: IC50), 5130 nM in assay [2] (read-out: pIC50 (converted)), 920 nM in assay [1] (setting [7]) and 933 nM in assay [1] (setting [8]).

Regarding `O=C(N[C@H]1CC[C@H]2CN(Cc3ccccc3)C[C@H]21)C1(c2ccccc2)CCCCC1` (relative stereo), the IC50 in assay [2] (read-out: IC50) was 5560 nM; in assay [2] (read-out: pIC50 (converted)), 5620 nM; in assay [1] (setting [7]), 1040 nM; in assay [1] (setting [8]), 1020 nM.

Take `CCCC(CCC)C(=O)N[C@H]1CC[C@H]2CN(Cc3cccc(C(F)(F)F)c3)C[C@H]21` (relative stereo): the IC50 in assay [2] (read-out: IC50) is 20100 nM; in assay [2] (read-out: pIC50 (converted)) it was 20400 nM; in assay [1] (setting [7]), 950 nM; in assay [1] (setting [8]), 955 nM.

For `O=C(N[C@H]1CC[C@H]2CN(Cc3cccc(C(F)(F)F)c3)C[C@H]21)C1CCCC1` (relative stereo), the IC50 is 12800 nM in assay [2] (read-out: IC50), 12900 nM in assay [2] (read-out: pIC50 (converted)), 2310 nM in assay [1] (setting [7]) and 2290 nM in assay [1] (setting [8]).

As to `O=C(N[C@H]1CC[C@H]2CN(Cc3cccc(C(F)(F)F)c3)C[C@H]21)C(c1ccc(F)cc1)c1ccc(F)cc1` (relative stereo), the IC50 is 7100 nM in assay [2] (read-out: IC50), 7080 nM in assay [2] (read-out: pIC50 (converted)), 640 nM in assay [1] (setting [7]) and 646 nM in assay [1] (setting [8]).
